According to ChEMBL document CHEMBL3576829, “Design, synthesis and evaluation of scutellarein-O-alkylamines as multifunctional agents for the treatment of Alzheimer's disease” (Eur J Med Chem, 2015):
Active and inactive are the calls of the source.

Legend:
Acetylcholinesterase [1] = molecular target: T1, Acetylcholinesterase (Rattus norvegicus, UniProt P37136); assay: Inhibition of AChE in rat cortex using acetylthiocholine iodide as substrate after 15 mins by Ellman's method
T1 sequence (P37136 whole entry): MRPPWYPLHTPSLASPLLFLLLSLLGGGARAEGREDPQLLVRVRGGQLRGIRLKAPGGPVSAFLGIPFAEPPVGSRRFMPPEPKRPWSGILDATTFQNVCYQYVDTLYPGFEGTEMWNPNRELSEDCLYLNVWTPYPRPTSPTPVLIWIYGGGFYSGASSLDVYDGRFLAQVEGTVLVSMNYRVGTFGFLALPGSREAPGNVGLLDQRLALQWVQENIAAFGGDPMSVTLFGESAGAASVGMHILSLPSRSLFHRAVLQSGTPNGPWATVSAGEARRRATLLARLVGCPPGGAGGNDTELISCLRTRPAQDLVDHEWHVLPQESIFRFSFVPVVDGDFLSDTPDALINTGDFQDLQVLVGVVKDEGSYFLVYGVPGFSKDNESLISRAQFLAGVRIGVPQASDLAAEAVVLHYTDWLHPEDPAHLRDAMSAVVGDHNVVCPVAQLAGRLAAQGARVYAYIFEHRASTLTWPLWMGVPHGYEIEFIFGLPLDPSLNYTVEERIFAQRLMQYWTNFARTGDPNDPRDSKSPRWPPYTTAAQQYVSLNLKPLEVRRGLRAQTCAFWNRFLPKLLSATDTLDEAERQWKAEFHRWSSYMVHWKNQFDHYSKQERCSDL

[2] = Inhibition of BuChE in rat serum using butyrylthiocholine iodide as substrate after 15 mins by Ellman's method; conditions: 0.25 h
Method in brief: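 Rat serum (25%, 10 µL) in 100 µL with 1 mmol/L butyrylthiocholine iodide stock, pH 7.4 phosphate buffer and graded inhibitor levels, 37°C for 15 min; DTNB (0.2%) then added and absorbance read at 405 nm.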

Acetylcholinesterase [3] = molecular target: Acetylcholinesterase (Electrophorus electricus, UniProt O42275); assay: Inhibition of electric eel AChE using acetylthiocholine iodide as substrate after 15 mins by Ellman's method
Rattus norvegicus = species: Rattus norvegicus; assay: Selectivity index, ratio of IC50 for rat serum BuChE to IC50 for rat cortex AChE
Acetylcholinesterase [4] = molecular target: Acetylcholinesterase (Homo sapiens, UniProt P22303); assay: Inhibition of AChE in human erythrocytes using acetylthiocholine iodide as substrate after 15 mins by Ellman's method; assay type: cell-based
[5] = Metal chelating activity of the compound assessed as formation of copper-compound complex in methanol solution at 37.5 uM after 30 mins by UV-vis spectrometry; assay type: physicochemical; conditions: 0.5 h
Method in brief: (§1)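 UV absorption (200–500 nm) of compound recorded with or without CuCl2, FeSO4, ZnCl2 or AlCl3 after 30 min incubation at room temperature.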

[6] = Metal chelating activity of the compound assessed as formation of aluminium-compound complex in methanol solution at 37.5 uM after 30 mins by UV-vis spectrometry; assay type: physicochemical; conditions: 0.5 h; method in brief: as §1
[7] = Metal chelating activity of the compound assessed as formation of iron-compound complex in methanol solution at 37.5 uM after 30 mins by UV-vis spectrometry; assay type: physicochemical; conditions: 0.5 h; method in brief: as §1
[8] = Metal chelating activity of the compound assessed as formation of zinc-compound complex in methanol solution at 37.5 uM after 30 mins by UV-vis spectrometry; assay type: physicochemical; conditions: 0.5 h; method in brief: as §1
[9] = Metal chelating activity of the compound assessed as formation of copper-compound complex at ratio of 1:1 in methanol solution at 37.5 uM by molar ratio method; assay type: physicochemical
Method in brief: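 Molar ratio titration: compound in methanol (37.5 μM final) titrated with CuCl2 (Cu2+ 7.5–93.75 μM final). Spectra corrected by numerical subtraction of CuCl2 and compound at matching concentrations; absorbance at 337 nm plotted against mole fraction of compound to give stoichiometry.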

[10] = molecular target: Amyloid-beta precursor protein (Homo sapiens) (UniProt P05067); assay: Inhibition of self-induced Abeta(1 to 42) (unknown origin) aggregation at 25 uM after 24 hrs by Thioflavin T-based fluorometric assay
Method in brief: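 HFIP-pretreated Aβ1-42 (25 µM final) incubated alone or with test agent (25 µM) in 50 mM phosphate buffer pH 7.4, 37°C for 24 h in sealed wells.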

[11] = molecular target: Amyloid-beta precursor protein (Homo sapiens) (UniProt P05067); assay: Inhibition of self-induced Abeta(1 to 42) (unknown origin) aggregation at 12.5 uM after 24 hrs by Thioflavin T-based fluorometric assay
[12] = molecular target: Amyloid-beta precursor protein (Homo sapiens) (UniProt P05067); assay: Inhibition of self-induced Abeta(1 to 42) (unknown origin) aggregation at 50 uM after 24 hrs by Thioflavin T-based fluorometric assay
[13] = molecular target: Amyloid-beta precursor protein (Homo sapiens) (UniProt P05067); assay: Inhibition of Cu2+-induced amyloid beta (1 to 42) (unknown origin) aggregation at 25 uM after 24 hrs by thioflavin-T based fluorescence assay
Method in brief: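 Aβ1-42 (25 µM final) in HEPES 20 mM, pH 6.6, 150 mM NaCl, exposed to Cu2+ (25 µM final) with or without test agent (25 µM), 37°C for 24 h in sealed wells.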

[14] = molecular target: Amyloid-beta precursor protein (Homo sapiens) (UniProt P05067); assay: Inhibition of Cu2+-induced amyloid beta (1 to 42) (unknown origin) aggregation at 5 uM after 24 hrs by thioflavin-T based fluorescence assay
Method in brief: (§2)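 Aβ1-42 (25 μM final) plus Cu2+ (25 μM final) in HEPES (20 mM, pH 6.6, 150 mM NaCl), ±compound, incubated 24 h at 37 °C.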

[15] = molecular target: Amyloid-beta precursor protein (Homo sapiens) (UniProt P05067); assay: Inhibition of Cu2+-induced amyloid beta (1 to 42) (unknown origin) aggregation at 10 uM after 24 hrs by thioflavin-T based fluorescence assay; method in brief: as §2
[16] = molecular target: Amyloid-beta precursor protein (Homo sapiens) (UniProt P05067); assay: Disaggregation of Cu2+-induced amyloid beta (1 to 42) (unknown origin) at 25 uM after 24 hrs by thioflavin T fluorescence method
Method in brief: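 Aβ1-42 (25 μM final) preincubated with Cu2+ (25 μM final) in HEPES (20 mM, pH 6.6, 150 mM NaCl) at 37 °C for 24 h to form fibrils. Compound (25 μM final) then added for a further 24 h at 37 °C, wells sealed. 5 μM ThT in 50 mM glycine-NaOH pH 8.5 added; ex 446/em 490 nm; triplicate.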

[17] = molecular target: Amyloid-beta precursor protein (Homo sapiens) (UniProt P05067); assay: Inhibition of Cu2+-induced amyloid beta (1 to 42) (unknown origin) aggregation after 24 hrs by transmission electron microscopy
Method in brief: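 Aβ1-42 (25 μM) diluted in HEPES (20 mM, pH 6.6, 150 mM NaCl) and treated with one equivalent of Cu2+ for 2 min at room temperature, then incubated ±compound for 24 h at 37 °C. Samples on carbon-coated grids for 2 min, washed twice with water, negatively stained 2 min with 2% phosphomolybdic acid, imaged by TEM.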

SH-SY5Y [18] = assay: Cytotoxicity against human SH-SY5Y cells assessed as cell viability up to 10 uM after 24 hrs by MTT assay; assay type: cell-based
Method in brief: (§3)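 SH-SY5Y human neuronal cells exposed to compound at 1, 10 and 100 μM for 24 h; viability read by MTT assay. Mean ± SEM of three independent experiments.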

SH-SY5Y [19] = assay: Cytotoxicity against human SH-SY5Y cells assessed as reduction in cell viability at 100 uM after 24 hrs by MTT assay; assay type: cell-based; method in brief: as §3
[20] = Neuroprotective activity against H2O2-induced cell injury in rat PC12 cells assessed as cell viability at 10 uM treated with compound for 24 hrs prior to H2O2 addition for 2 hrs by MTT assay (reference value: 56.1%); assay type: functional; conditions: PC-12, read-out: Activity
[21] = Neuroprotective activity against H2O2-induced cell injury in rat PC12 cells assessed as cell viability at 1 uM treated with compound for 24 hrs prior to H2O2 addition for 2 hrs by MTT assay (reference value: 56.1%); assay type: functional; conditions: PC-12, read-out: Activity
Mus musculus [22] = assay: Reversal of scopolamine-induced cognitive deficit in Kunming mouse assessed as longer latency time at 6.6 mg/kg, po administered 1 hr before training trial measured at 24 hrs after training trial by passive avoidance test; assay type: functional
Method in brief: (§4)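 Kunming mice, 18–22 g, six weeks old, either sex, n=10 per group. Compound given p.o. 1 h before training; scopolamine 3 mg/kg i.p. 30 min later. Training used a 0.5 mA, 2 s foot shock on stepping down; step-down latency measured 24 h later, 300 s cut-off. Mean ± SEM; one-way ANOVA with t test.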

Mus musculus [23] = assay: Reversal of scopolamine-induced cognitive deficit in Kunming mouse assessed as longer latency time at 19.8 mg/kg, po administered 1 hr before training trial measured at 24 hrs after training trial by passive avoidance test; assay type: functional; method in brief: as §4
Mus musculus [24] = assay: Reversal of scopolamine-induced cognitive deficit in Kunming mouse assessed as longer latency time at 0.66 mg/kg, po administered 1 hr before training trial measured at 24 hrs after training trial by passive avoidance test; assay type: functional, organism-based; method in brief: as §4

Sequence of Amyloid-beta precursor protein (Homo sapiens) (P05067 whole entry): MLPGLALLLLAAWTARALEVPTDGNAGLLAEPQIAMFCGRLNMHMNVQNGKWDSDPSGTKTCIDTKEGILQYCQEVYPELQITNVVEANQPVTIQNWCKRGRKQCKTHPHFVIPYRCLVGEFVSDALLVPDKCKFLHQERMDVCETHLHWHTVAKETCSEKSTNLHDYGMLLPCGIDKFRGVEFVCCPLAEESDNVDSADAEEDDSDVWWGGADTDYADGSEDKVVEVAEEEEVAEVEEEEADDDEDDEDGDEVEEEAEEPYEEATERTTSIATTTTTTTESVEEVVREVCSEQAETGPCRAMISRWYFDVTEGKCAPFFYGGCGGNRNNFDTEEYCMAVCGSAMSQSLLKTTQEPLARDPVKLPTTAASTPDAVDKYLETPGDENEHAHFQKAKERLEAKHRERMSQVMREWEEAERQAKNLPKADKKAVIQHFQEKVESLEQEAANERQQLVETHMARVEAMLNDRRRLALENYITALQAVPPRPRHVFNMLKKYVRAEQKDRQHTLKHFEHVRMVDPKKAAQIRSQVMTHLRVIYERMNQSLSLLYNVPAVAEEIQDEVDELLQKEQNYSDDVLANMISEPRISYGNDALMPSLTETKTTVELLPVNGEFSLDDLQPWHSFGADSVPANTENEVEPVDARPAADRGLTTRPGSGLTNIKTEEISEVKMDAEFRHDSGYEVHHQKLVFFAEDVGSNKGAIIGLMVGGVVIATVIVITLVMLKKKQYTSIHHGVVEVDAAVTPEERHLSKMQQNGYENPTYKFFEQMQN
Sequence of Acetylcholinesterase (Homo sapiens, UniProt P22303) (P22303 whole entry): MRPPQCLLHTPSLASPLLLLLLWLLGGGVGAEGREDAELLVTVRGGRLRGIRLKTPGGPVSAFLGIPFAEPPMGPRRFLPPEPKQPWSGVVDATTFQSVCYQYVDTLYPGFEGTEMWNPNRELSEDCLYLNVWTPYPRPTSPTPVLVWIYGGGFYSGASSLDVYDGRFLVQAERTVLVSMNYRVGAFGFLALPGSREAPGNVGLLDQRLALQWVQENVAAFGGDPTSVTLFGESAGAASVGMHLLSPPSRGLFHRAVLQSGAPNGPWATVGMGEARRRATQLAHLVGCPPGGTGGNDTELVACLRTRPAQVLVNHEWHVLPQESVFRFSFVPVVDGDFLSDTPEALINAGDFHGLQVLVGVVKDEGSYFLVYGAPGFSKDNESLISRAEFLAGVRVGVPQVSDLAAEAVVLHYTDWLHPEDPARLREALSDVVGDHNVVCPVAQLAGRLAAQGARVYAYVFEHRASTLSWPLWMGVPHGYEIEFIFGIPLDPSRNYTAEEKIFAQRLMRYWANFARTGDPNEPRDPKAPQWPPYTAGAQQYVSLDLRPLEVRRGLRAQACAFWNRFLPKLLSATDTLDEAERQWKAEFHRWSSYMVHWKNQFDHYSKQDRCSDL
Sequence of Acetylcholinesterase (Electrophorus electricus, UniProt O42275) (O42275 whole entry): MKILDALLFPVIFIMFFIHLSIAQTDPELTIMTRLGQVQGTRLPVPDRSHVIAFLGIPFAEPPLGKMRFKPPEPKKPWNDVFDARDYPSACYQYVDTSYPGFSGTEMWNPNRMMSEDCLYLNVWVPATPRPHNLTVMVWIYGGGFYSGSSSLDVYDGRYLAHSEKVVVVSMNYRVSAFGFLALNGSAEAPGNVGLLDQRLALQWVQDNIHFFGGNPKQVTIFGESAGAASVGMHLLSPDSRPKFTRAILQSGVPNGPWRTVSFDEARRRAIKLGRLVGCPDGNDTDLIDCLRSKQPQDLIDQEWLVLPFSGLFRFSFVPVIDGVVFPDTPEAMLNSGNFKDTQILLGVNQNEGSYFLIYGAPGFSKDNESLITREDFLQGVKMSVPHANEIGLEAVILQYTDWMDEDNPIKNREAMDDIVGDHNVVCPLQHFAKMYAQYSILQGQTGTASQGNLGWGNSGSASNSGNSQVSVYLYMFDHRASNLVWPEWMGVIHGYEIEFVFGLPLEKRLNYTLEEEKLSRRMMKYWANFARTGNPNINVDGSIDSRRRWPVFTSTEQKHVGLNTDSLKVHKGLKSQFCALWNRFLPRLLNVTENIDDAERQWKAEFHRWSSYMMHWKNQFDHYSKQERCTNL

In the case of `CCN(CCCCOc1ccc(-c2cc(=O)c3c(O)c(OC)c(OC)cc3o2)cc1)Cc1ccccc1OC`, the IC50 (Acetylcholinesterase [1]) is reported as 620 nM, the IC50 [2] is reported as 62000 nM and the IC50 (Acetylcholinesterase [3]) is reported as 850 nM. The Ratio IC50 (Rattus norvegicus) was 100, the IC50 (Acetylcholinesterase [4]) was 250 nM and the Activity [5] was “Active”. The Activity [6] was “Active”, the Activity [7] was “Not Active” and the Activity [8] was “Not Active”. The Activity [9] was “Active”, the inhibition [10] was 69.1% and the inhibition [11] was 43.5%. The inhibition [12] was 87.2%, the inhibition [13] was 85.7% and the inhibition [14] was 46.5%. For the same molecule, the inhibition [15] was 64.6%, the inhibition [16] was 81.3% and the inhibition [17] was “Active”. The Activity (SH-SY5Y [18]) was “Non-toxic”, the Activity (SH-SY5Y [19]) was 80% and the viability at 10 µM [20] was 75.1%. It also gave a viability at 1 µM [21] of 65.9%, a Time (Mus musculus [22]) of 136.2 s and a Time (Mus musculus [23]) of 118.2 s. The Activity (Mus musculus [24]) was “inactive”.
